# Compound activity: PubChem BioAssay, The Scripps Research Institute Molecular Screening Center
# CHRM1 antagonist: human M1 muscarinic receptor antagonists, primary screen, CHO-K1 cells, Fluo-8 calcium fluorescence, 1536-well. CHO-K1 hM1, ACh EC80 antagonist. Muscarinic acetylcholine receptor M1 (Homo sapiens), P11229. inhibition, % at 3 µM. 1.3% of 360,000 active;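 active = percent inhibition above its own plate's cutoff, namely the mean of that plate's compound wells plus 3 SD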;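 note: peak over basal fluorescence ratio during 140 s after agonist addition; 0% = ACh EC80 plus DMSO and 100% = DMSO alone without agonist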
# TAAR1 ag: human TAAR1 agonists, primary screen, Fluo-8 calcium fluorescence, CHO RD-HGA16 cells | Trace amine-associated receptor 1 (Homo sapiens), Q96RJ0 | vehicle wells 0%, saturating PEA agonist 100% | activation, % at 3 µM | 0.99% of 360,000 active;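 active = activation above the mean activation of all test compounds in the run plus 3 SD, cut at about 38% in these data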
#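 Test system: RD-HGA16 (CHO) cells co-expressing Gα16 and hTAAR1 | Doses: Single dose, 3 µM | Schedule: 17-24 h seeding, 75 min 37 °C dye, 30 min RT | Evaluation: % activation from peak over basal fluorescence ratio, DMSO-to-PEA scaled | Technique: Kinetic Fluo-8 calcium fluorescence | Benchmarks: Low control DMSO, high control PEA (EC100)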
# TAAR1 antag: human TAAR1 antagonists, primary screen, Fluo-8 calcium fluorescence, CHO RD-HGA16 cells; 1.5% of 360,000 active; antagonist; Trace amine-associated receptor 1 (Homo sapiens), Q96RJ0; inhibition, % at 3 µM; AID 624466, 2012;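 active = inhibition above a per-plate cutoff, the mean inhibition of test compounds on that plate plus 3 SD, cut at about 49% in these data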;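 note: 0% = DMSO plus EC80 beta-PEA response and 100% = DMSO alone without agonist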
#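 Assay system: CHO-derived RD-HGA16 cells stably expressing human TAAR1 plus Gα16. Timing: 140 s kinetic read after compound, 140 s after agonist. Technique: kinetic Fluo-8 calcium fluorescence measurement. Measure: % inhibition of agonist calcium response.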
# M1 PAM: human M1 muscarinic receptor positive allosteric modulators, primary screen, CHO-K1 cells, Fluo-8 calcium fluorescence, 1536-well. 0.088% of 360,000 active. activation, % at 3 µM. Muscarinic acetylcholine receptor M1 (Homo sapiens), P11229. CHO-K1 hM1, ACh EC20; 0% = ACh EC20, 100% = maximal ACh; in the data active = activation above about 19%, passing the limit was not always enough
# CHRM1 agonist: human M1 muscarinic receptor agonists, primary screen, Fluo-8 calcium fluorescence, CHO-K1 cells, HTS | Muscarinic acetylcholine receptor M1 (Homo sapiens), P11229 | CHO-K1 hM1, agonist mode; 0% DMSO, 100% acetylcholine EC100 | activation, % at 3 µM | 0.33% of 360,000 active | AID 588814, 2011;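 active = activation above the run's mean compound activation plus 3 SD, cut at about 16% in these data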;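 note: peak over basal fluorescence ratio within a 140 s kinetic read after compound addition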
# m5-HT2A agonist: mouse Htr2a agonists via beta-arrestin recruitment, primary screen, cell-based, luminescence | 5-hydroxytryptamine receptor 2A (Mus musculus), P35363 | CHO-K1 mHTR2A beta-arrestin complementation; percent of 30 µM serotonin response | activation, % at 7.6 µM | 0.66% of 360,000 active;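 active = activation above a run cutoff, the mean activation of all tested compounds plus 3 SD, cut at about 14% in these data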;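 note: 0% = plate median of compound wells and 100% = 30 µM serotonin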
# MOR ag counter: OPRM1 agonists via beta-arrestin recruitment, confirmation, counter-screen for mouse HTR2A agonist project, cell-based, luminescence, single concentration; shares compounds with m5-HT2A agonist; U2OS OPRM1 beta-arrestin PathHunter; DMSO 0%, DAMGO 9.3 µM 100%; activation, % at 9.3 µM; 5.3% of 2,300 active;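 active = mean activation above the mean of DMSO-only wells plus 3 SD, cut at about 0.5% in these data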
# Target sequence (P35372 whole entry, looked up): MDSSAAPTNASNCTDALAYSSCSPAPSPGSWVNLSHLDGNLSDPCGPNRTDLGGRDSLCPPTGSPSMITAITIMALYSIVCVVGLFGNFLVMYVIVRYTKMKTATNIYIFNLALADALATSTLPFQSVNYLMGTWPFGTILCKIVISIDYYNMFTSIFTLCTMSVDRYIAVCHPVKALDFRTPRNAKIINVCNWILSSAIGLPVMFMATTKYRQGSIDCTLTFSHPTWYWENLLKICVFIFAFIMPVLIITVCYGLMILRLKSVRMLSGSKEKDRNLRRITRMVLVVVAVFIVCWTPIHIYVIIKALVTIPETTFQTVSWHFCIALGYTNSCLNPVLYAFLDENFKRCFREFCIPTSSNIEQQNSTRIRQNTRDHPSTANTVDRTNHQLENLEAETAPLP
# m5-HT2A ag conf: mouse HTR2A agonists, beta-arrestin recruitment, confirmation, cell-based, luminescence, CHO-K1 PathHunter, triplicate | shares compounds with m5-HT2A agonist | DMSO 0%, 30 µM serotonin 100% | activation, % at 7.6 µM | 19% of 2,300 active | AID 624381, 2012;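 active = mean activation across triplicates above the hit threshold derived in the original primary screen, cut at about 15% in these data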
# The depositor's hits bear a star; · = not tested or not shown. Most compounds without a hit are left out; they make up all but 3.9% or so of the library.
SMILES,CHRM1 antagonist,TAAR1 ag,TAAR1 antag,M1 PAM,CHRM1 agonist,m5-HT2A agonist,MOR ag counter,m5-HT2A ag conf
CCCCOc1ccc(C(=O)NCC(=O)NC2CCC(C)CC2)cc1 (stereo unspecified),11,0,-3,4,1,18*,0,0
CCN(CC)CCNC(=O)c1ccc(NC(=O)c2cccc(-n3cnnn3)c2)cc1,-9,1,-12,7,-8,5,·,·
Cc1csc(=O)n1CC(=O)OCC(=O)NNC(=O)c1ccc([N+](=O)[O-])cc1,-25,1,-17,14,1,15*,0,1
CCOc1ccc(OCC(=O)N2CCC3(CC2)CC(=O)c2ccccc2O3)cc1,-2,4,-40,2,-5,19*,0,2
Nc1ccccc1NC(=O)CCn1c(=S)[nH]c2ccccc2c1=O,-8,1,10,17,2,3,·,·
COc1ccc(CN2CCN(c3ccc(F)cc3)CC2)c(OC)c1OC,-2,18,-13,-1,-4,-3,·,·
CCC1(C)CN=C(c2ccccc2)NC1 (stereo unspecified),-8,1,-20,2,-8,4,·,·
Cc1ccc(S(=O)(=O)NCC(=O)N(CC(=O)NC2CCCC2)c2ccc3c(c2)OCCO3)cc1,-7,14,-19,3,-5,4,·,·
Cc1ccc(S(=O)(=O)N(CC(=O)N/N=C/c2ccccc2C(=O)O)c2cc(Cl)cc(Cl)c2)cc1,-8,5,-13,12,1,2,·,·
CC(=O)c1ccc(OCCCC(=O)Nc2cc(Cl)ccc2-n2cncn2)cc1,-12,1,-24,6,-2,10,·,·
CCc1cc2c(nc1CC)CCCN2S(=O)(=O)c1ccccc1,·,1,-18,·,·,·,·,·
CCc1cc2c(SCc3ccc(C(=O)OC)o3)ncnc2s1,1,-4,6,-8,-9,15*,0,-2
O=C(NCc1ccccc1)C(c1ccccc1)n1c(=O)c(-c2cc3ccccc3[nH]2)nc2ccccc21 (stereo unspecified),·,0,-2,·,·,-2,·,·
N=c1oc2ccc3ccccc3c2cc1C(N)=S,1,14,-8,5,0,4,·,·
COc1cccc(C(=O)NCCS(=O)(=O)N2CCC(C)CC2)c1,3,1,6,2,-3,14*,0,-5
O=C(/C=C(\Nc1ccc(Br)c(F)c1)c1ccccc1)c1ccccc1,·,0,-20,·,·,·,·,·
Cc1cc(-c2ccc3ccccc3c2)n2ncnc2n1,-14,0,7,9,-4,21*,0,1
COc1ccc2ccccc2c1CN1CCN(C(=O)c2ccco2)CC1,-14,7,16,6,-4,17*,0,130*
c1cncc(CNc2nc(N3CCOCC3)nc(N3CCOCC3)n2)c1,-6,10,10,10,-1,16*,0,-5
O=C(O)c1ccc2c(c1Nc1ccccc1)C(=O)c1ccccc1C2=O,-2,-3,-18,6,-5,27*,0,-6
CN1CCN(CC(O)Cn2c3ccccc3c3ccccc32)CC1 (stereo unspecified),-2,1,-4,-6,-10,-1,·,·
CC1(Cc2cc(Cl)ccc2C(F)(F)F)C(=O)Nc2cc(C(F)(F)F)ccc21 (stereo unspecified),0,-2,10,-2,-4,15*,0,2
CCN(CC(=O)Nc1c(F)cccc1F)C(=O)CCSc1ccc(F)cc1,-9,2,-6,7,-2,2,·,·
N#CC(OC(=O)c1ccccc1)c1cccc([N+](=O)[O-])c1 (stereo unspecified),1,0,5,0,-7,1,·,·
Nc1ccc(-c2cc(-c3cccc(N)c3)nc(-c3ccccc3)n2)cc1,-11,1,-20,13,-4,15*,0,11
SMILES,CHRM1 antagonist,TAAR1 ag,TAAR1 antag,M1 PAM,CHRM1 agonist,m5-HT2A agonist,MOR ag counter,m5-HT2A ag conf
COc1ccc(C(O)c2nc(-c3cccc(O)c3)cs2)cc1 (stereo unspecified),-10,7,-10,9,6,17*,-1,-1
O=C(CCn1c(=S)[nH]c2ccccc2c1=O)NCCSCc1ccccc1,6,0,13,-4,-5,1,·,·
Cc1ccnc(NS(=O)(=O)c2ccc(NC(=O)c3snnc3C)cc2)n1,17,0,-5,-5,-2,15*,-1,0
CCC(=O)N1c2ccc(S(=O)(=O)N3CCCC3)cc2CC1C (stereo unspecified),7,1,-6,0,-5,15*,0,0
COc1ccc(C(=O)OCC2CC(c3ccccc3)=NO2)cc1OC (stereo unspecified),-3,2,-8,0,-7,2,·,·
O=C1[C@H](Oc2ccccc2)[C@@H](c2ccccc2)N1c1ccncc1,-3,3,-1,2,-4,18*,0,-8
CCN1CCN(C(=O)c2c(-c3ccccc3)noc2C)CC1,-18,0,3,20,-8,17*,0,1
Cc1nnc(NC(=O)c2nc(S(=O)(=O)Cc3ccccc3)ncc2Cl)s1,-14,-1,-5,8,-2,15*,0,-2
CCOc1ccc(OCC(=O)NCc2n[nH]c(=O)c3ccccc23)cc1,-7,0,-7,7,-5,16*,-1,-1
COc1ccc(N2CCN(C(=O)c3ccc(CNS(=O)(=O)c4cc(C)ccc4C)cc3)CC2)cc1,13,6,23,-10,1,25*,0,0
CCN(CC(=O)Nc1c(F)cccc1F)C(=O)c1cccnc1Sc1ccccc1,-7,3,-24,13,7,1,·,·
O=C(O)/C=C/c1cn(-c2ccccc2)nc1-c1ccccc1,-9,0,-9,7,-6,2,·,·
